Laboratory results as given in article PMC12475083 (Scientific Reports, 2025).
Like-named read-outs stand apart in the source and are kept apart here.

Columns and labels:
KB (epidermal carcinoma) = assay: Cytotoxicity, WST-8 cell viability; format: cell-based, human; settings: read-out: Cancer cell lines IC50 KB
Summary of the method: (§1)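 Cells were seeded at 10,000 cells/well and grown for 24 h. Test compounds were dissolved in DMSO, diluted in medium and added at 80, 40, 20 and 10 µM. Cells were then incubated for 48 h. Viability was read with WST-8 plus 1-methoxy PMS as formazan absorbance at 450 nm. Controls were doxorubicin (positive) and 0.25% DMSO (vehicle). IC50 came from concentration-response curves, mean ± SD (n = 3).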

SK-MEL (melanoma) = assay: Cytotoxicity, WST-8 cell viability; format: cell-based, human; settings: read-out: Cancer cell lines IC50 SK-MEL
Summary of the method: as §1

hHDAC1 = hHDAC1 (Homo sapiens, UniProt Q13547); assay: biochemical; format: biochemical; settings: for hHDAC1 % @1 µM: inhibitor at 1 µM; for hHDAC1 % @10 µM: inhibitor at 10 µM
Sequence of hHDAC1 (Q13547 whole entry): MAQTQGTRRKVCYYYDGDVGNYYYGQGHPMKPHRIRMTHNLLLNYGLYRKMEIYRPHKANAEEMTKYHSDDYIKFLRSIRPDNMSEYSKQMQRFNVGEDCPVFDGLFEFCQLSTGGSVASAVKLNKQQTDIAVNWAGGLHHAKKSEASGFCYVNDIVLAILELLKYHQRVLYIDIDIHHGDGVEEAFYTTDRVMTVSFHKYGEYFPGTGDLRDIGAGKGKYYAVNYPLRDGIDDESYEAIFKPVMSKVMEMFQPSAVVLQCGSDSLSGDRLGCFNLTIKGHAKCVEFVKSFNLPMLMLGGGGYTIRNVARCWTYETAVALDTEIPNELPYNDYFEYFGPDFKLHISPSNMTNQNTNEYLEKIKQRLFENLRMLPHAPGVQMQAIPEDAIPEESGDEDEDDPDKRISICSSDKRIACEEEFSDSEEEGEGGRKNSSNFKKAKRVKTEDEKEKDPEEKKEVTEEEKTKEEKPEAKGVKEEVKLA

hHDAC8 = target: T1, hHDAC8 (Homo sapiens, UniProt Q9BY41); assay: biochemical; format: biochemical; settings: for hHDAC8 % @1 µM: inhibitor at 1 µM; for hHDAC8 % @10 µM: inhibitor at 10 µM
T1 sequence (Q9BY41 1-377): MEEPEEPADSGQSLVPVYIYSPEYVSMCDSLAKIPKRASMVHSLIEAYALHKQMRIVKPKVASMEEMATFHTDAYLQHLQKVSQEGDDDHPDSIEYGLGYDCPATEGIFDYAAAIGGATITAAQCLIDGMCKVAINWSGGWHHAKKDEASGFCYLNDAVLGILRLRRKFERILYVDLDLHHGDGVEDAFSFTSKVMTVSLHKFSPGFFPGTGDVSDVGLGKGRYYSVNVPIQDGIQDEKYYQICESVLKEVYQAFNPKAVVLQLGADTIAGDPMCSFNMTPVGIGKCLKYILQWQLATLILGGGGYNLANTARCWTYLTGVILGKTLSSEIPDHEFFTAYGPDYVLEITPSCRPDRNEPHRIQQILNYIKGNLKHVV

Vero kidney cells = assay: Cytotoxicity, WST-8 cell viability, non-cancer kidney cells; format: cell-based; settings: read-out: Kidney cells IC50 Vero
Summary of the method: as §1

[1] = system: BT-549 (breast carcinoma); assay: Cytotoxicity, WST-8 cell viability; format: cell-based, human; settings: read-out: Cancer cell lines IC50 BT-549
Summary of the method: as §1

[2] = system: SK-OV-3 (ovarian carcinoma); assay: Cytotoxicity, WST-8 cell viability; format: cell-based, human; settings: read-out: Cancer cell lines IC50 SK-OV-3
Summary of the method: as §1

hHDAC6 = target: T2, hHDAC6 (Homo sapiens, UniProt Q9UBN7); assay: biochemical
T2 sequence (Q9UBN7 1-1215): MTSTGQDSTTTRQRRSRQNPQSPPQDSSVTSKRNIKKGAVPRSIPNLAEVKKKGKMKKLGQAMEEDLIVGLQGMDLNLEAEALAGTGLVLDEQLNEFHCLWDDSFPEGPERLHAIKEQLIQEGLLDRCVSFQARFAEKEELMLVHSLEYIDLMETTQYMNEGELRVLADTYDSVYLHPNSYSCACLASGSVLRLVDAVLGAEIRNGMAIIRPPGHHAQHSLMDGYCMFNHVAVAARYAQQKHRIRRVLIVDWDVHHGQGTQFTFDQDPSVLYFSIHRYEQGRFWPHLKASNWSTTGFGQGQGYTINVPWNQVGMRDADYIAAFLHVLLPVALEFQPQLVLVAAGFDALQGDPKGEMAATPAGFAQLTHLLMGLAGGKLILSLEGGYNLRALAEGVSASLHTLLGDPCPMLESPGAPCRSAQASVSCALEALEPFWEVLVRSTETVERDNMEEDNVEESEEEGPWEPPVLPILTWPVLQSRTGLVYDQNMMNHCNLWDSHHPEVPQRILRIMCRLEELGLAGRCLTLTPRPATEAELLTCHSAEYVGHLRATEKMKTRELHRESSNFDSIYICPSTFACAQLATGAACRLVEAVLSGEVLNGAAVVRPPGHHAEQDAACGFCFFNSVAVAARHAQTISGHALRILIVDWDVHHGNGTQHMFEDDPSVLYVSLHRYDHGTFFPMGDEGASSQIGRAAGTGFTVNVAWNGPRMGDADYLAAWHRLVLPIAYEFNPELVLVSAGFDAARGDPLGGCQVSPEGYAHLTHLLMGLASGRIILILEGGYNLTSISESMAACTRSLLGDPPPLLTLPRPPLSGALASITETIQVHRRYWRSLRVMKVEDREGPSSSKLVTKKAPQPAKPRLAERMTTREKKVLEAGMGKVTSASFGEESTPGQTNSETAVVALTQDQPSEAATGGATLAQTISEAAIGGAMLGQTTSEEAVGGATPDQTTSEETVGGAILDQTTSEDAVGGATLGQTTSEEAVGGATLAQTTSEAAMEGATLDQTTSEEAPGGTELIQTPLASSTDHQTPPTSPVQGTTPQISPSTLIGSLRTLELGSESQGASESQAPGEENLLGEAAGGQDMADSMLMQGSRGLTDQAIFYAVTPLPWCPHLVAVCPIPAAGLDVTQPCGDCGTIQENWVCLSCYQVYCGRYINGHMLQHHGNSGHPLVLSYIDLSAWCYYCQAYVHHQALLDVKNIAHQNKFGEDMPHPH

drHDAC10 = target: T3, drHDAC10 (Danio rerio, UniProt F1QCV2); assay: Enzymatic in vitro HDAC10 inhibition assay; format: biochemical, zebrafish
T3 sequence (F1QCV2 1-675): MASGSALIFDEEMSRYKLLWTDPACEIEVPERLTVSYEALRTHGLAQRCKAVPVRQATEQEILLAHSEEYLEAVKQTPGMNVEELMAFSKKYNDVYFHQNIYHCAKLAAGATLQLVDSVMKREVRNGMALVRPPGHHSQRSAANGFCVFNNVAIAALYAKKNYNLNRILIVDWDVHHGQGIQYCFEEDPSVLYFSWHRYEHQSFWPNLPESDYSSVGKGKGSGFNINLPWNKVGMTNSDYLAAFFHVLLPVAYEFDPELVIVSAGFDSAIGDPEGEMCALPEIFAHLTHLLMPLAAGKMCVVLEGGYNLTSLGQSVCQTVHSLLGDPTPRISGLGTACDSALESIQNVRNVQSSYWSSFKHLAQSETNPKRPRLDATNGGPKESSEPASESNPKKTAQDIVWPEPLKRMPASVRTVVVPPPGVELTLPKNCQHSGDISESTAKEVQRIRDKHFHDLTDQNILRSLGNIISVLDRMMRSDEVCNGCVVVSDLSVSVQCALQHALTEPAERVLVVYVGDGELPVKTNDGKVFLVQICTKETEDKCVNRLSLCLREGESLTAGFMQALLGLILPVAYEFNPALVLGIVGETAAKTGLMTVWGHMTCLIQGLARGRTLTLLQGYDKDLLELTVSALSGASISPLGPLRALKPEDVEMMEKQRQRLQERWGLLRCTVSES
Summary of the method: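 Recombinant wild-type drHDAC10 (5 nM final) was preincubated 5 min with test compound at various concentrations in 20 mM HEPES pH 7.4 with 0.5 mg/mL BSA. The reaction was started with 50 µM Ac-spermidine-AMC and incubated 25 min at 25 °C. A stop solution containing 16 mM NDA derivatized the released primary amine. Fluorescence was read at λex 330 nm and λem 390 nm.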

LLC-PK1 kidney cells = assay: Cytotoxicity, WST-8 cell viability, non-cancer kidney cells; format: cell-based; settings: read-out: Kidney cells IC50 LLC-PK1; 48 h incubation, mean ± SD (n = 3)
Summary of the method: as §1

[3] = Chlorocebus sabaeus, Vero, 48 h
[4] = 48 h incubation, mean ± SD (n = 3)
[5] = read-out: hHDAC6 IC50, recombinant human HDAC6
[6] = read-out: IC50 drHDAC10 ± SD, zebrafish HDAC10, recombinant wild type

SMILES	IC50 (KB (epidermal carcinoma); Homo sapiens, 48 h) [µM]	IC50 (SK-MEL (melanoma); Homo sapiens, 48 h) [µM]	IC50 (hHDAC8) [µM]	IC50 (Vero kidney cells; [3]) [µM]	IC50 ([1]; Homo sapiens, BT-549, 48 h) [µM]	IC50 ([2]; Homo sapiens, SK-OV-3, 48 h) [µM]	IC50 (hHDAC6) [µM]	IC50 (drHDAC10) [µM]	hHDAC1 % @1 µM (hHDAC1) [%]	hHDAC1 % @10 µM (hHDAC1) [%]	hHDAC8 % @1 µM (hHDAC8) [%]	hHDAC8 % @10 µM (hHDAC8) [%]	also measured
O=C(NO)c1ccc(CNCc2c[nH]c3ccccc23)cc1 [Compound 2a, 4-((((1H-indol-3-yl)methyl)amino)methyl)-N-hydroxybenzamide]	72.8 ± 2.4	> 80	0.35 ± 0.02	62.6 ± 2.39	> 80	61 ± 14.4	0.037 ± 0.002	0.00041 ± 2e-05					IC50 (hHDAC1): 4.5 ± 0.2 µM; selectivity of HDAC10 over HDAC6 (drHDAC10; ratio of HDAC6 to HDAC10 IC50): approximately 90 fold
O=C(NO)c1ccc(N2CCN(Cc3c[nH]c4ccccc34)CC2)cc1 [Compound 2b, 4-(4-((1H-indol-3-yl)methyl)piperazin-1-yl)-N-hydroxybenzamide]	12.1 ± 1.41	26 ± 3.62	0.074 ± 0.006	5.99 ± 0.4	16.8 ± 3.63	11.4 ± 4.04	0.073 ± 0.003	0.002 ± 0.0001	48.4	90.6			
Cc1ccc(S(=O)(=O)n2cc(CNCc3ccc(C(=O)NO)cc3)c3ccccc32)cc1 [Compound 2c, N-hydroxy-4-((((1-tosyl-1H-indol-3-yl)methyl)amino)methyl) benzamide]									22.2	72.8	65.1	97.3	IC50 (KB (epidermal carcinoma); [4]): 20.2 ± 0.32 µM; IC50 (SK-MEL (melanoma); [4]): 15.1 ± 0.94 µM; IC50 (Vero kidney cells; [4]): 21.4 ± 1.27 µM; IC50 [1, 4]: 16.5 ± 0.32 µM; IC50 [2, 4]: 21.4 ± 1.89 µM; IC50 (hHDAC6; [5]): 0.051 ± 0.005 µM; IC50 (drHDAC10; [6]): 0.0045 ± 0.0003 µM; reduction in HDAC10 inhibitory activity compared to compound 2a (drHDAC10; tosyl analogue vs compound 2a): ~10 fold; IC50 (LLC-PK1 kidney cells): 16.6 ± 3.93 µM
Cc1ccc(S(=O)(=O)n2cc(CNc3ccc(C(=O)NO)cc3)c3ccccc32)cc1 [Compound 2d, N-hydroxy-4-(((1-tosyl-1H-indol-3-yl)methyl)amino)benzamide]	13.3 ± 0.33	8.38 ± 2.11		50.5 ± 9.74	11.4 ± 0.16	12.6 ± 0.98	0.053 ± 0.005	0.29 ± 0.06	1.3	38.9	49.2	98.9	
Cc1ccc(S(=O)(=O)n2cc(CN3CCN(c4ccc(C(=O)NO)cc4)CC3)c3ccccc32)cc1 [Compound 2e, N-hydroxy-4-(4-((1-tosyl-1H-indol-3-yl)methyl)piperazin-1-yl)benzamide]	10 ± 0.7	8.82 ± 0.7		13.2 ± 1.82	9.71 ± 0.28	8.62 ± 0.42		0.075 ± 0.012	7.3	67.2	26.9	87.9	hHDAC6 % @1 µM (hHDAC6; inhibitor at 1 µM): 35.3%; hHDAC6 % @10 µM (hHDAC6; inhibitor at 10 µM): 95%; decrease in HDAC10 activity compared to unsubstituted counterpart compound 2b (drHDAC10; tosyl analogue vs compound 2b): ~38 fold
O=C(NO)c1ccc(NCc2cnc3ccccc3c2)cc1 [Compound 2f, N-hydroxy-4-((quinolin-3-ylmethyl)amino)benzamide]	9.72 ± 0.73	15.2 ± 1.21	0.21 ± 0.01	3.92 ± 0.24	14.8 ± 2.65	10.9 ± 2.89	0.0025 ± 0.0003	0.11 ± 0.01					
O=C(NO)c1ccc(N2CCN(Cc3cnc4ccccc4c3)CC2)cc1 [Compound 2g, N-hydroxy-4-{4-[(quinolin-3-yl)methyl]piperazin-1-yl}benzamide]	> 69	> 69		51 ± 1.95	> 69	> 69			32.1	79.4			IC50 (hHDAC8; read-out: hHDAC8 IC50, recombinant human HDAC8): 0.3 ± 0.02 µM; IC50 (hHDAC6; [5]): 0.13 ± 0.01 µM; IC50 (drHDAC10; [6]): 0.011 ± 0.001 µM
COc1cccc2c1C(=O)c1c(O)c3c(c(O)c1C2=O)C[C@@](O)(C(=O)CO)C[C@@H]3O[C@H]1C[C@H](N)[C@H](O)[C@H](C)O1 [Doxorubicin, reference compound]	2.3	2.52		> 11	3.44	2.01							
CN1CCc2c(c3ccccc3n2Cc2ccc(C(=O)NO)cc2)C1 [Tubastatin A, reference compound]								0.05 ± 0.003	7.6	29.9	46.4	84	
